Laboratory results as given in ChEMBL document CHEMBL1667730, “Antibacterial and anti-inflammatory activities of 4-hydroxycordoin: potential therapeutic benefits” (J Nat Prod, 2011).
Values after ≈ are worked out from the molar mass of the structure shown. Active and inactive are the calls of the source. The rule behind the calls is not given here.

Assays:
Porphyromonas gingivalis [1] = assay: Antibacterial activity against 14C-labeled Porphyromonas gingivalis ATCC 33277 assessed as inhibition of adhesion to human GMSM-K cells at 5 ug/ml after 30 mins by scintillation counting relative to control; type: functional; settings: ATCC 33277, GMSM-K, 0.5 h
Procedure, shortened: (§1)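 14C-amino acid-labelled (20 µCi/mL, 16 h, anaerobic) mid-log P. gingivalis washed in PBS pH 7.2, suspended to OD655 0.8 in prereduced PBS; mixed with compound (final 0, 0.2, 1, 5 µg/mL) and added to confluent GMSM-K monolayers for 30 min at 37 °C; unbound cells washed off, bound bacteria released with 0.5 M NaOH, scintillation counted. Triplicate, three independent assays, mean ± SD.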

U-937 [2] = assay: Antiinflammatory activity in human U937 cells assessed as inhibition of LPS-induced PGE2 production at 5 ug/ml treated 2 hrs before LPS challenge measured after 24 hrs; type: functional, cell-based
Porphyromonas gingivalis [3] = assay: Antibacterial activity against Porphyromonas gingivalis ATCC 33277 after 24 hrs; type: functional
Procedure, shortened: (§2)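 Broth microdilution in THB-HK: 24 h cultures diluted to OD655 0.2, mixed 1:1 with compound (0–40 µg/mL, twofold steps from 0.63), 24 h at 37 °C anaerobic (N2-H2-CO2 80:10:10); growth by OD655 relative to untreated. MIC = lowest concentration with no growth; MBC from no-growth wells plated on THB-HK agar, 5 days anaerobic. Triplicate, two independent experiments.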

U-937 [4] = assay: Antiinflammatory activity in human U937 cells assessed as inhibition of IL1-beta production at 5 ug/ml after 24 hrs by ELISA; type: functional, cell-based
Procedure, shortened: (§3)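 PMA-differentiated U937 macrophages (10 ng/mL PMA 48 h, then 24 h rest) at 1 × 10^6 cells/mL in RPMI with 1% FBS; compound (0, 0.2, 1, 5 µg/mL) for 2 h, then A. actinomycetemcomitans ATCC 29522 LPS (1 µg/mL final) for 24 h, 37 °C 5% CO2. Supernatant cytokines and MMP-9 by ELISA (A450, 550 correction). Triplicate, two experiments, t test.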

Fusobacterium nucleatum = assay: Antibacterial activity against Fusobacterium nucleatum ATCC 25586 after 24 hrs; type: functional; procedure, shortened: as §2
U-937 [5] = assay: Antiinflammatory activity in human U937 cells assessed as inhibition of LPS-induced MMP9 production at 5 ug/ml treated 2 hrs before LPS challenge measured after 24 hrs by ELISA; type: functional, cell-based; procedure, shortened: as §3
U-937 [6] = assay: Antiinflammatory activity in human U937 cells assessed as inhibition of LPS-induced MMP9 production at 1 ug/ml treated 2 hrs before LPS challenge measured after 24 hrs by ELISA; type: functional, cell-based; procedure, shortened: as §3
U-937 [7] = assay: Antiinflammatory activity in human U937 cells assessed as inhibition of LPS-induced CCL5 production at 5 ug/ml treated 2 hrs before LPS challenge measured after 24 hrs by ELISA; type: functional; procedure, shortened: as §3
U-937 [8] = assay: Antiinflammatory activity in human U937 cells assessed as inhibition of LPS-induced IL-6 production at 5 ug/ml treated 2 hrs before LPS challenge measured after 24 hrs by ELISA; type: functional; procedure, shortened: as §3
U-937 [9] = assay: Antiinflammatory activity in human U937 cells assessed as inhibition of LPS-induced TNFalpha production at 5 ug/ml treated 2 hrs before LPS challenge measured after 24 hrs by ELISA; type: functional; procedure, shortened: as §3
U-937 [10] = assay: Antiinflammatory activity in human U937 cells assessed as inhibition of LPS-induced IL1-beta production at 5 ug/ml treated 2 hrs before LPS challenge measured after 24 hrs by ELISA; type: functional; procedure, shortened: as §3
Porphyromonas gingivalis [11] = assay: Antibacterial activity against 14C-labeled Porphyromonas gingivalis ATCC 33277 assessed as inhibition of adhesion to human GMSM-K cells at 0.2 ug/ml after 30 mins by scintillation counting; type: functional, cell-based; procedure, shortened: as §1
U-937 [12] = assay: Antiinflammatory activity in human U937 cells assessed as inhibition of TNFalpha production at 5 ug/ml after 24 hrs by ELISA; type: functional, cell-based; procedure, shortened: as §3
U-937 [13] = assay: Antiinflammatory activity in human U937 cells assessed as inhibition of PGE2 production at 5 ug/ml after 24 hrs; type: functional, cell-based
U-937 [14] = assay: Antiinflammatory activity in human U937 cells assessed as inhibition of LPS-induced NF-kappaB p65 activation at 5 ug/ml treated 1 hrs before LPS challenge measured after 1 hr; type: functional, cell-based
Procedure, shortened: (§4)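 PMA-differentiated U937 macrophages given compound at 5 µg/mL for 1 h, then A. actinomycetemcomitans LPS at 1 µg/mL for 1 h, 37 °C 5% CO2. Whole-cell extracts adjusted to 1 mg/mL protein; NF-κB p65 and AP-1 activation measured by Trans-AM kits. Unstimulated and compound-free controls included; triplicate, three independent experiments.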

U-937 [15] = assay: Antiinflammatory activity in human U937 cells assessed as inhibition of LPS-induced AP-1 activation at 5 ug/ml treated 1 hrs before LPS challenge measured after 1 hr; type: functional, cell-based; procedure, shortened: as §4
U-937 [16] = assay: Antiinflammatory activity in human U937 cells assessed as inhibition of LPS-induced IL-8 production at 5 ug/ml treated 2 hrs before LPS challenge measured after 24 hrs by ELISA; type: functional; procedure, shortened: as §3
U-937 [17] = assay: Antiinflammatory activity in human U937 cells assessed as inhibition of IL-6 production at 5 ug/ml after 24 hrs by ELISA; type: functional, cell-based; procedure, shortened: as §3
Porphyromonas gingivalis [18] = assay: Antibacterial activity against 14C-labeled Porphyromonas gingivalis ATCC 33277 assessed as inhibition of adhesion to human GMSM-K cells after 30 mins by scintillation counting; type: functional, cell-based; procedure, shortened: as §1
U-937 [19] = assay: Antiinflammatory activity in human U937 cells assessed as inhibition of CCL5 production at 5 ug/ml after 24 hrs by ELISA; type: functional, cell-based; procedure, shortened: as §3
Porphyromonas gingivalis [20] = assay: Antibacterial activity against 14C-labeled Porphyromonas gingivalis ATCC 33277 assessed as inhibition of adhesion to human GMSM-K cells at 1 ug/ml after 30 mins by scintillation counting relative to control; type: functional; settings: ATCC 33277, GMSM-K, 0.5 h; procedure, shortened: as §1
[21] = Cytotoxicity against human GMSM-K cells assessed as reduction of cell viability at up to 50 ug/ml after 2 hrs by MTT assay; type: cell-based
Procedure, shortened: (§5)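 MTT colorimetric viability assay on GMSM-K epithelial cells and PMA-differentiated U937 macrophages after 2 h exposure to compound at up to 50 µg/mL.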

Prevotella intermedia [22] = assay: Antibacterial activity against Prevotella intermedia ATCC 25611 after 24 hrs; type: functional; procedure, shortened: as §2
U-937 [23] = assay: Cytotoxicity against human U937 cells assessed as reduction of cell viability at up to 50 ug/ml after 2 hrs by MTT assay; type: cell-based; settings: u-937, 2 h; procedure, shortened: as §5
Prevotella intermedia [24] = assay: Antibacterial activity against Prevotella intermedia ATCC 25611 assessed as reduction of bacterial growth at 1.25 ug/ml after 24 hrs; type: functional; parameters: scale not given: the % may be the effect or the level left; procedure, shortened: as §2
U-937 [25] = assay: Antiinflammatory activity in human U937 cells assessed as inhibition of IL-8 production at 5 ug/ml after 24 hrs by ELISA; type: functional, cell-based; procedure, shortened: as §3

- MIC (Porphyromonas gingivalis [3]; ATCC 33277, 24 h): 5 µg/mL (≈ 15.4 µM)
- MIC (Fusobacterium nucleatum; ATCC 25586, 24 h): 40 µg/mL (≈ 123 µM)
- MIC (Prevotella intermedia [22]; ATCC 25611, 24 h): 2.5 µg/mL (≈ 7.71 µM)
Compound: CC(C)=CCOc1ccc(C(=O)/C=C/c2ccc(O)cc2)c(O)c1
- inhibition at 5 µg/mL (Porphyromonas gingivalis [1]): 36%
- inhibition (U-937 [2]): Active
- Activity (Porphyromonas gingivalis [3]): Dose-dependent effect
- MBC (Porphyromonas gingivalis [3]; ATCC 33277, 24 h): 10 µg/mL (≈ 30.8 µM)
- inhibition (U-937 [4]): inactive
- Activity (Fusobacterium nucleatum): Dose-dependent effect
- MBC (Fusobacterium nucleatum; ATCC 25586, 24 h): > 40 µg/mL
- inhibition (U-937 [5]): Active
- inhibition (U-937 [6]): Active
- inhibition at 5 µg/mL (U-937 [7]): 67%
- inhibition at 5 µg/mL (U-937 [8]): 50%
- inhibition at 5 µg/mL (U-937 [9]): 23%
- inhibition at 5 µg/mL (U-937 [10]): 29%
- inhibition (Porphyromonas gingivalis [11]): inactive
- inhibition (U-937 [12]): inactive
- inhibition (U-937 [13]): inactive
- inhibition (U-937 [14]): Active
- inhibition (U-937 [15]): Active
- inhibition at 5 µg/mL (U-937 [16]): 38%
- inhibition (U-937 [17]): inactive
- inhibition (Porphyromonas gingivalis [18]): Dose-dependent effect
- inhibition (U-937 [19]): inactive
- inhibition at 1 µg/mL (Porphyromonas gingivalis [20]): 31%
- Activity [21]: Non-toxic
- Activity (Prevotella intermedia [22]): Dose-dependent effect
- MBC (Prevotella intermedia [22]; ATCC 25611, 24 h): 5 µg/mL (≈ 15.4 µM)
- Activity (U-937 [23]): Non-toxic
- Activity (Prevotella intermedia [24]): 45%
- inhibition (U-937 [25]): inactive
